Assay results of several laboratories.
Each line is one published result; the experiments were not run side by side.
SLC18A2: Synaptic vesicular amine transporter (SLC18A2, Homo sapiens, UniProt Q05940)
ADRA2A: Alpha-2A adrenergic receptor (ADRA2A, Homo sapiens, UniProt P08913)
LATS1: Serine/threonine-protein kinase LATS1 (LATS1, Homo sapiens, UniProt O95835)

| SMILES | target | assay | conditions | quantity | result |
| --- | --- | --- | --- | --- | --- |
| O=C(c1ccc(OCCN2CCCCC2)cc1)c1c(-c2ccc(O)cc2)sc2cc(O)ccc12 | SLC18A2 | transporter uptake, inhibitor, radiometric | cell membranes | IC50 | 127 nM |
| Cc1cc(Oc2ncccc2CN2CCN(c3ccccc3Br)CC2)ccc1-c1c(C)c(=O)[nH]c(=O)n1C | ADRA2A | ligand displacement, radioligand | – | Ki | 135 nM |
| COc1ccc(CN=c2[nH]c(N3CCC[C@H]3CO)ncc2C(=O)NCc2ncccn2)cc1Cl | SLC18A2 | transporter uptake, inhibitor | – | IC50 | 9670 nM |
| COc1cc(C)c(/C=C/C(C)=C/C=C/C(C)=C/C(=O)O)c(C)c1C | Carbonic anhydrase 2 (CA2, Homo sapiens, UniProt P00918) | enzyme activity, inhibitor, absorbance | pH 7.4 | IC50 | 12600 nM |
| O=C(O)c1cc2ccc(C#CC3(O)CCCCC3)cc2n1-c1ccccc1 | Microphthalmia-associated transcription factor (Homo sapiens, UniProt O75030) | binding, ITC | – | Kd | 13400 nM |
| COc1ccc(Cl)cc1N1CCN(Cc2cccnc2Oc2ccc(-c3c(C)c(=O)[nH]c(=O)n3C)c(C)c2)CC1 | ADRA2A | ligand displacement, radioligand | – | Ki | 76.5 nM |
| CCc1nn(CCCN2CCN(c3cccc(Cl)c3)CC2)c(=O)n1CCOc1ccccc1 | SLC18A2 | transporter uptake, inhibitor, radiometric | cell membranes | IC50 | 667 nM |
| Cc1cc(-c2ccnc3[nH]cc(F)c23)cc(F)c1[C@@]1(O)[C@H](C)CN(C(=O)CN)C[C@@H]1C | LATS1 | target engagement in cells, BRET | – | IC50 | 6.1 nM |
| Cc1cc(Oc2ncccc2CN2CCN(c3cccc(F)c3)CC2)ccc1-c1c(C)c(=O)[nH]c(=O)n1C | ADRA2A | ligand displacement, radioligand | – | Ki | 88.7 nM |
| Cc1cnc(Nc2ccc(OCCN3CCCC3)cc2)nc1Nc1cccc(S(=O)(=O)NC(C)(C)C)c1 | SLC18A2 | transporter uptake, inhibitor, radiometric | cell membranes | IC50 | 418 nM |
| Cc1cc(Oc2ncccc2CN2CCN(c3ncccc3C(F)(F)F)CC2)ccc1-c1c(C)c(=O)[nH]c(=O)n1C | ADRA2A | ligand displacement, radioligand | – | Ki | 47.4 nM |
| CN(C)CCC(c1ccccc1)c1ccccn1 (stereo not drawn) | Carbonic anhydrase 1 (CA1, Homo sapiens, UniProt P00915) | enzyme activity, inhibitor, absorbance | pH 7.4 | IC50 | 20400 nM |
| O=C(Nc1c[nH]nc1-c1nc2cc(CN3CCOCC3)ccc2[nH]1)NC1CC1 | LATS1 | enzyme activity, inhibitor, radiometric | – | IC50 | 73 nM |
| CC(C)(C)NC(=O)C1CCN(Cc2cccc(NC(=O)c3ccc(F)cc3)c2)CC1 | Atypical chemokine receptor 3 (ACKR3, Homo sapiens, UniProt P25106) | β-arrestin recruitment, agonist, luciferase | – | EC50 | 10 nM |
| Cc1ccc(N2CCN(Cc3cccnc3Oc3ccc(-c4c(C)c(=O)[nH]c(=O)n4C)c(C)c3)CC2)cc1C | ADRA2A | ligand displacement, radioligand | – | Ki | 546 nM |
| COc1cc2nc(N(C)CCCNC(=O)C3CCCO3)nc(N)c2cc1OC (stereo not drawn) | SLC18A2 | transporter uptake, inhibitor | – | IC50 | 249 nM |
| Cc1cc(Oc2ncccc2CN2CCN(c3ccc(C(F)(F)F)cn3)CC2)ccc1-c1c(C)c(=O)[nH]c(=O)n1C | ADRA2A | ligand displacement, radioligand | – | Ki | 1280 nM |
| Clc1ccc(C2(c3ccc(-c4ccnc5[nH]ccc45)cc3)CCNCC2)cc1 | LATS1 | target engagement in cells, BRET | – | IC50 | 2230 nM |
| CC(C)C[C@H](NC(=O)[C@H](CC(C)C)NC(=O)[C@H](Cc1c[nH]c2ccccc12)NC(=O)[C@H](CCC(N)=O)NC(=O)[C@@H](NC(=O)[C@H](Cc1ccccc1)NC(=O)[C@H](CC(=O)O)NC(=O)[C@H](CCC(N)=O)NC(=O)[C@H](C)NC(=O)[C@H](C)NC(=O)[C@H](CCCNC(=N)N)NC(=O)[C@H](CCC(=O)O)NC(=O)[C@H](CC(=O)O)NC(=O)[C@H](CC(C)C)NC(=O)[C@H](Cc1ccc(O)cc1)NC(=O)[C@H](CCCCN)NC(=O)[C@H](CO)NC(=O)[C@H](Cc1ccc(O)cc1)NC(=O)[C@H](CC(=O)O)NC(=O)[C@H](CO)NC(=O)[C@@H](NC(=O)[C@H](Cc1ccccc1)NC(=O)[C@@H](NC(=O)CNC(=O)[C@H](CCC(N)=O)NC(=O)C(C)(C)NC(=O)[C@@H](N)Cc1c[nH]cn1)[C@@H](C)O)[C@@H](C)O)C(C)C)C(=O)N[C@@H](CC(=O)O)C(=O)NCC(=O)NCC(=O)N1CCC[C@H]1C(=O)N[C@@H](CO)C(=O)N[C@@H](CC(C)C)C(=O)N[C@@H](CCCNC(=N)N)C(=O)N[C@@H](Cc1c[nH]cn1)C(=O)N[C@@H](Cc1ccc(O)cc1)C(=O)N[C@@H](CC(C)C)C(=O)N[C@@H](CC(N)=O)C(=O)N[C@@H](CC(C)C)C(=O)N[C@H](C(=O)N[C@H](C(=O)N[C@@H](CCCNC(=N)N)C(=O)N[C@@H](CCC(N)=O)C(=O)N[C@@H](CCCNC(=N)N)C(=O)N[C@@H](Cc1ccc(O)cc1)C(N)=O)[C@@H](C)O)C(C)C | Gastric inhibitory polypeptide receptor (GIPR, Homo sapiens, UniProt P48546) | reporter gene, agonist, luciferase | – | EC50 | 0.28 nM |
| OC1(c2ccc(-c3ccnc4[nH]cc(F)c34)cc2)CCCNC1 (stereo not drawn) | LATS1 | enzyme activity, inhibitor, radiometric | – | IC50 | 26 nM |
| O=C1Cc2cc(CCN3CCN(c4nsc5ccccc45)CC3)c(Cl)cc2N1 | SLC18A2 | transporter uptake, inhibitor, radiometric | cell membranes | IC50 | 15 nM |
